Values after ≈ are worked out from the molar mass of the structure shown. Active and inactive are the calls of the source. No cut-off for these calls is given here. Where a SMILES comes first, the peptide text is derived from it. [ ]: non-standard residue; d: D form. The star is where a group is joined. Lauroyl = CCCCCCCCCCCC(=O)*; Decanoyl = CCCCCCCCCC(=O)*; Aib = CC(C)(N)C(=O)O; βAla = NCCC(=O)O
Legend:
[Candida] auris = Antimicrobial activity against Candida auris CDCB11903 measured after 16 hrs by CLSI protocol based method; format: functional; conditions: Candidozyma auris
Staphylococcus aureus [1] = test: Antimicrobial activity against methicillin resistant Staphylococcus aureus ATCC BAA41 measured after 16 hrs by CLSI protocol based method; format: functional
Staphylococcus aureus [2] = test: Antimicrobial activity against Staphylococcus aureus ATCC 25923 measured after 16 hrs by CLSI protocol based method; format: functional
Staphylococcus aureus [3] = test: Antimicrobial activity against multidrug resistant Staphylococcus aureus ATCC BAA-44 measured after 16 hrs by CLSI protocol based method; format: functional
HCT-116 = test: Antiproliferative activity against human HCT-116 cells measured after 24 hrs by MTT assay; format: functional, cell-based; conditions: HCT-116, 24 h
Procedure, shortened: (§1)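 MTT read-out after 24 h; HCT-116 (7000 cells/well) or MDA-MB-231 (8000 cells/well) in DMEM with 10% FBS, 37 °C, 5% CO2, plated overnight before dosing; MTT 0.5 mg/ml final, 2 h at 37 °C; formazan dissolved in DMSO, A550; vehicle (0.5% DMSO) set as 100% growth; biological triplicates, two technical replicates.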

MDA-MB-231 = test: Antiproliferative activity against human MDA-MB-231 cells measured after 24 hrs by MTT assay; format: functional, cell-based; conditions: MDA-MB-231, 24 h; procedure, shortened: as §1
[4] = Hemolytic activity in sheep erythrocytes assessed as hemolysis incubated for 1 hr by microplate reader based analysis; format: toxicity, cell-based, Ovis aries, Erythrocyte
Procedure, shortened: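 Defibrinated sheep blood washed 3× in PBS, diluted 1:500 (~8×10^7 cells/mL); 190 μL suspension plus 10 μL 20-fold compound stock in PBS + 0.5% DMSO, 1 h at 37 °C; centrifuged, supernatant OD450; 0.1% Triton X-100 positive control; three independent experiments.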

OVCAR-8 = test: Antiproliferative activity against human OVCAR-8 cells measured after 24 hrs by MTT assay; format: functional; conditions: read-out: LC50 (the source's name)
SK-MEL-5 [5] = test: Induction of calcium influx in human SK-MEL-5 cells assessed as increase in fluorescence at 1 to 4 uM measured upto 120 secs by fluorescence based assay; format: functional, cell-based; conditions: dose 1-4 µM, time <= 120.0 sec
[6] = Toxicity in zebra fish AB embryo assessed as mortality at 10 uM incubated for 48 hrs relative to control; set-up: species or system Danio rerio; conditions: zebrafish, read-out: Activity
[7] = Toxicity in zebra fish AB embryo assessed as mortality incubated for 48 hrs; set-up: species or system Danio rerio; conditions: zebrafish
[8] = Toxicity in human SK-MEL-5 cells assessed as calcium influx-mediated cell rupture at 16 uM measured upto 120 secs by fluorescence based analysis; conditions: sk-mel-5, 2 min, time < 120 sec
SK-MEL-5 [9] = test: Induction of mitochondrial membrane potential in human SK-MEL-5 cells assessed as reduction in accumulation of dye at 1 uM measured after 30 mins by […] staining based confocal microscopy analysis; format: functional, cell-based
Procedure, shortened: (§2)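 SK-Mel-5 on poly-L-lysine-coated coverslips, 24 h; 30 min at 37 °C with 2 μM MitoOrange, 0.1% Hoechst 33342 and 1 μM compound, 0.1% DMSO or 50 μM FCCP; washed in warm PBS with CaCl2/MgCl2; confocal imaging, 20x objective, transmitted light plus MitoOrange CMTMRos and Hoechst channels.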

SK-MEL-5 [10] = test: Induction of apoptosis in human SK-MEL-5 cells assessed as membrane blebbing at 1 uM measured after 30 mins by confocal microscopy based analysis; format: functional, cell-based; procedure, shortened: as §2
SK-MEL-5 [11] = test: Induction of apoptosis in human SK-MEL-5 cells assessed as early apoptosis at 1 to 4 uM measured after 3 hrs by Annexin V-FITC/propidium iodide staining based flow cytometric analysis; format: functional, cell-based; conditions: dose 1-4 µM
Procedure, shortened: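 SK-Mel-5 (1 × 10^6 cells per T25) grown 24 h, then treated 3 h in medium at 1 or 4 μM; 0.5% DMSO vehicle, 5 μM camptothecin control; trypsinised, washed, stained with FITC-annexin V and propidium iodide 15 min at RT in the dark, analysed by flow cytometry within 1 h.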

[12] = Toxicity in zebra fish AB embryo assessed as mortality at 50 uM incubated for 48 hrs relative to control; set-up: species or system Danio rerio; conditions: zebrafish, read-out: Activity

| SMILES | MIC ([Candida] auris) [µg/mL] | MIC (Staphylococcus aureus [1]) [µg/mL] | MIC (Staphylococcus aureus [2]) [µg/mL] | MIC (Staphylococcus aureus [3]) [µg/mL] | IC50 (HCT-116) [µM] | IC50 (MDA-MB-231) [µM] | IC50 at 1 h [4] [µM] | other results |
| --- | --- | --- | --- | --- | --- | --- | --- | --- |
| CCCCCCCCCC(=O)NC(C)(C)C(=O)N1CCC[C@H]1C(=O)NC(C)(C)C(=O)NC(C)(C)C(=O)N1CCC[C@H]1C(=O)NC(C)(C)C(=O)NC(C)(C)C(=O)N1CCC[C@H]1C(=O)N[C@@H](C)C(=O)NC(C)(C)C(=O)NCCC(=O)N[C@@H](C)C(=O)NC(C)(C)C(=O)NC(C)(C)C(=O)NCCC(=O)NC(C)(C)C(=O)NC(C)(C)C(=O)NC(C)(C)C(=O)N[C@@H](C)C(=O)NCCC(=O)O (Decanoyl-[Aib]P[Aib][Aib]P[Aib][Aib]PA[Aib][βAla]A[Aib][Aib][βAla][Aib][Aib][Aib]A[βAla]-OH) [listing 1 of 2 here] | 16 (≈ 8.76 µM) | 16 (≈ 8.76 µM) | 16 (≈ 8.76 µM) | 16 (≈ 8.76 µM) |  |  |  |  |
| CCCCCCCCCC(=O)NC(C)(C)C(=O)N1CCC[C@H]1C(=O)NC(C)(C)C(=O)NC(C)(C)C(=O)N1CCC[C@H]1C(=O)NC(C)(C)C(=O)NC(C)(C)C(=O)N1CCC[C@H]1C(=O)NC(C)(C)C(=O)NC(C)(C)C(=O)NCCC(=O)N[C@@H](C)C(=O)NC(C)(C)C(=O)NC(C)(C)C(=O)NCCC(=O)NC(C)(C)C(=O)NC(C)(C)C(=O)NC(C)(C)C(=O)N[C@@H](C)C(=O)NCCC(=O)O (Decanoyl-[Aib]P[Aib][Aib]P[Aib][Aib]P[Aib][Aib][βAla]A[Aib][Aib][βAla][Aib][Aib][Aib]A[βAla]-OH) [listing 1 of 2 here] |  |  |  |  | 6.1 | 8.2 | 10 |  |
| CCCCCCCCCCCC(=O)NC(C)(C)C(=O)N1CCC[C@H]1C(=O)NC(C)(C)C(=O)NC(C)(C)C(=O)N1CCC[C@H]1C(=O)NC(C)(C)C(=O)NC(C)(C)C(=O)N1CCC[C@H]1C(=O)N[C@@H](C)C(=O)NC(C)(C)C(=O)NCCC(=O)N[C@@H](C)C(=O)NC(C)(C)C(=O)NC(C)(C)C(=O)NCCC(=O)NC(C)(C)C(=O)NC(C)(C)C(=O)NC(C)(C)C(=O)N[C@@H](C)C(=O)NCCC(=O)O [listing 1 of 2 here] | 4 (≈ 2.16 µM) | 4 (≈ 2.16 µM) | 4 (≈ 2.16 µM) | 4 (≈ 2.16 µM) |  |  |  | CC50 (OVCAR-8): > 16 µM |
| CC[C@H](C)C[C@H](C)CCCCCCCCC(=O)N[C@H]1C[C@@H](O)[C@@H](NCCN)NC(=O)[C@@H]2[C@@H](O)CCN2C(=O)[C@H]([C@H](O)CCN)NC(=O)[C@H]([C@H](O)[C@@H](O)c2ccc(O)cc2)NC(=O)[C@@H]2C[C@@H](O)CN2C(=O)[C@H]([C@@H](C)O)NC1=O [CASPOFUNGIN] | 2 (≈ 1.83 µM) |  |  |  |  |  |  |  |
| C[C@H](CCC(=O)O)C[C@H](C)C[C@H](C)C(=O)/C=C(\O)[C@H](C)C[C@H](C)C/C=C/[C@@H](C)[C@@H](O)[C@@H](C)[C@@H](O)C[C@@H]1CC[C@@](C)([C@H]2CC[C@@](C)([C@@H](C)O)O2)O1 |  |  |  |  |  |  |  | Activity (SK-MEL-5 [5]): Active |
| COc1cccc2c1[C@H](OC)[C@]13O[C@@]1(C2=O)[C@H](O)[C@H](C)[C@@](O)(C(=O)[C@@H]1O[C@H]1C)[C@@H]3O |  |  |  |  | 1.3 | 0.6 |  |  |
| CCCCCCCCCCCC(=O)NC(C)(C)C(=O)N1CCC[C@H]1C(=O)NC(C)(C)C(=O)NC(C)(C)C(=O)N1CCC[C@H]1C(=O)NC(C)(C)C(=O)NC(C)(C)C(=O)N1CCC[C@H]1C(=O)NC(C)(C)C(=O)NC(C)(C)C(=O)NCCC(=O)N[C@@H](C)C(=O)NC(C)(C)C(=O)NC(C)(C)C(=O)NCCC(=O)NC(C)(C)C(=O)NC(C)(C)C(=O)NC(C)(C)C(=O)N[C@@H](C)C(=O)NCCC(=O)O (Lauroyl-[Aib]P[Aib][Aib]P[Aib][Aib]P[Aib][Aib][βAla]A[Aib][Aib][βAla][Aib][Aib][Aib]A[βAla]-OH) [listing 1 of 2 here] |  |  |  |  | 9.5 | 11.1 | 2 |  |
| CCCCCCCCCCCC(=O)NC(C)(C)C(=O)N1CCC[C@H]1C(=O)NC(C)(C)C(=O)NC(C)(C)C(=O)N1CCC[C@H]1C(=O)NC(C)(C)C(=O)NC(C)(C)C(=O)N1CCC[C@H]1C(=O)N[C@@H](C)C(=O)NC(C)(C)C(=O)NCCC(=O)N[C@@H](C)C(=O)NC(C)(C)C(=O)NC(C)(C)C(=O)NCCC(=O)NC(C)(C)C(=O)NC(C)(C)C(=O)NC(C)(C)C(=O)N[C@@H](C)C(=O)NCCC(=O)O [listing 2 of 2 here] |  |  |  |  | 1.2 | 1.5 | 1.5 | mortality at 48 h, 10 µM [6]: 100%; EC50 at 48 h [7]: 5 µM; Activity [8]: Toxic |
| CCCCCCCCCCCC(=O)NC(C)(C)C(=O)N1CCC[C@@H]1C(=O)NC(C)(C)C(=O)NC(C)(C)C(=O)N1CCC[C@@H]1C(=O)NC(C)(C)C(=O)NC(C)(C)C(=O)N1CCC[C@H]1C(=O)N[C@@H](C)C(=O)NC(C)(C)C(=O)NCCC(=O)N[C@@H](C)C(=O)NC(C)(C)C(=O)NC(C)(C)C(=O)NCCC(=O)NC(C)(C)C(=O)NC(C)(C)C(=O)NC(C)(C)C(=O)N[C@@H](C)C(=O)NCCC(=O)O |  |  |  |  |  |  |  | Activity (SK-MEL-5 [9]): Active; Activity (SK-MEL-5 [10]): inactive; Activity (SK-MEL-5 [11]): Active |
| CCCCCCCCCC(=O)NC(C)(C)C(=O)N1CCC[C@H]1C(=O)NC(C)(C)C(=O)NC(C)(C)C(=O)N1CCC[C@H]1C(=O)NC(C)(C)C(=O)NC(C)(C)C(=O)N1CCC[C@H]1C(=O)N[C@@H](C)C(=O)NC(C)(C)C(=O)NCCC(=O)N[C@@H](C)C(=O)NC(C)(C)C(=O)NC(C)(C)C(=O)NCCC(=O)NC(C)(C)C(=O)NC(C)(C)C(=O)NC(C)(C)C(=O)N[C@@H](C)C(=O)NCCC(=O)O (Decanoyl-[Aib]P[Aib][Aib]P[Aib][Aib]PA[Aib][βAla]A[Aib][Aib][βAla][Aib][Aib][Aib]A[βAla]-OH) [listing 2 of 2 here] |  |  |  |  | 5.2 | 9.2 | 7 | mortality at 48 h, 50 µM [12]: 100%; EC50 at 48 h [7]: 30 µM |
| CCCCCCCCCCCC(=O)NC(C)(C)C(=O)N1CCC[C@H]1C(=O)NC(C)(C)C(=O)NC(C)(C)C(=O)N1CCC[C@H]1C(=O)NC(C)(C)C(=O)NC(C)(C)C(=O)N1CCC[C@H]1C(=O)NC(C)(C)C(=O)NC(C)(C)C(=O)NCCC(=O)N[C@@H](C)C(=O)NC(C)(C)C(=O)NC(C)(C)C(=O)NCCC(=O)NC(C)(C)C(=O)NC(C)(C)C(=O)NC(C)(C)C(=O)N[C@@H](C)C(=O)NCCC(=O)O (Lauroyl-[Aib]P[Aib][Aib]P[Aib][Aib]P[Aib][Aib][βAla]A[Aib][Aib][βAla][Aib][Aib][Aib]A[βAla]-OH) [listing 2 of 2 here] | 16 (≈ 8.56 µM) | 8 (≈ 4.28 µM) | 4 (≈ 2.14 µM) | 8 (≈ 4.28 µM) |  |  |  |  |
| NC[C@H]1O[C@H](O[C@H]2[C@H](O)[C@@H](O[C@H]3O[C@H](CO)[C@@H](O)[C@H](N)[C@H]3O)[C@H](N)C[C@@H]2N)[C@H](O)[C@@H](O)[C@@H]1O [KANAMYCIN] |  |  | 1 (≈ 2.06 µM) |  |  |  |  |  |
| CCCCCCCCCC(=O)NC(C)(C)C(=O)N1CCC[C@H]1C(=O)NC(C)(C)C(=O)NC(C)(C)C(=O)N1CCC[C@H]1C(=O)NC(C)(C)C(=O)NC(C)(C)C(=O)N1CCC[C@H]1C(=O)NC(C)(C)C(=O)NC(C)(C)C(=O)NCCC(=O)N[C@@H](C)C(=O)NC(C)(C)C(=O)NC(C)(C)C(=O)NCCC(=O)NC(C)(C)C(=O)NC(C)(C)C(=O)NC(C)(C)C(=O)N[C@@H](C)C(=O)NCCC(=O)O (Decanoyl-[Aib]P[Aib][Aib]P[Aib][Aib]P[Aib][Aib][βAla]A[Aib][Aib][βAla][Aib][Aib][Aib]A[βAla]-OH) [listing 2 of 2 here] | 16 (≈ 8.69 µM) | 16 (≈ 8.69 µM) | 16 (≈ 8.69 µM) | 16 (≈ 8.69 µM) |  |  |  |  |

From ChEMBL document CHEMBL5321263, “Metabolomics-Guided Discovery, Isolation, Structure Elucidation, and Bioactivity of Myropeptins C-E from Myrothecium inundatum” (J Nat Prod, 2023)
